From ChEMBL document CHEMBL4673245, “Discovery of AZD9833, a Potent and Orally Bioavailable Selective Estrogen Receptor Degrader and Antagonist” (J Med Chem, 2020) come the findings set out here.

Series [1] is described as follows: Photostability of compound under 1.2 mil lux.h white light and 200 W.h/m2 UV light assessed parent compound remaining using crystalline form of sample by chromatographic method. In kind it is physicochemical.
A short description of series [2]: Stability of compound at 60 degC and ambient dry condition assessed parent compound remaining measured 2 weeks using crystalline form of sample by chromatographic method. Conditions: solid sample, read-out: Stabilty. The format is physicochemical.
Series [3] can be described thus: Stability of compound at 40 degC and 75% relative humidity assessed parent compound remaining measured after 3 months using crystalline form of sample by chromatographic method. The format is physicochemical. Particulars: solid sample, read-out: Stabilty.
The nature of series [4]: Photostability of compound under 1.2 mil lux.h white light and 200 W.h/m2 UV light assessed parent compound remaining using amorphous form of sample by chromatographic method. In kind it is physicochemical.
The target of another series is Cytochrome P450 2C9 (Homo sapiens, UniProt P11712). Briefly: Inhibition of CYP2C9 in human liver microsomes. The format is ADME. An outline of the steps:
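High-throughput human liver microsome panel of five CYP isoforms; inhibition reported as IC50.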
In general terms: Liver microsomes are a subcellular fraction often used to study metabolism.

A short description of series [5]: Antitumor activity against human […] cells xenografted in CB17 SCID mouse assessed as tumor growth inhibition at 2 mg/kg, po administered daily via oral gavage for 21 days relative to control. The format is functional. Particulars: MCF7, po, time 21 day, read-out: TGI. On the technique in general: Xenograft models place foreign cells or tissue in a host animal.

Series [6] concerns MCF7. In words: Antiproliferative activity against human MCF7 cells harboring Y537S mutant assessed as reduction in cell viability incubated for 4 to 6 days by SYTOX Green dye based fluorescence assay. The format is functional.
The subject of series [7] is MCF7. In words: Antiproliferative activity against human wild-type MCF7 cells assessed as decrease in estradiol-mediated cell viability incubated for 4 to 6 days by SYTOX Green dye based fluorescence assay. In kind it is functional.
Another series deals with Histamine H3 receptor (Homo sapiens, UniProt Q9Y5N1). Briefly: Antagonist activity at human histamine H3 receptor expressed in CHO-K1 cells after 10 mins by HTRF assay. The format is cell-based. In general terms: TR-FRET usually uses a lanthanide donor and a delayed reading to cut background.
Chain of Histamine H3 receptor (Q9Y5N1 whole entry): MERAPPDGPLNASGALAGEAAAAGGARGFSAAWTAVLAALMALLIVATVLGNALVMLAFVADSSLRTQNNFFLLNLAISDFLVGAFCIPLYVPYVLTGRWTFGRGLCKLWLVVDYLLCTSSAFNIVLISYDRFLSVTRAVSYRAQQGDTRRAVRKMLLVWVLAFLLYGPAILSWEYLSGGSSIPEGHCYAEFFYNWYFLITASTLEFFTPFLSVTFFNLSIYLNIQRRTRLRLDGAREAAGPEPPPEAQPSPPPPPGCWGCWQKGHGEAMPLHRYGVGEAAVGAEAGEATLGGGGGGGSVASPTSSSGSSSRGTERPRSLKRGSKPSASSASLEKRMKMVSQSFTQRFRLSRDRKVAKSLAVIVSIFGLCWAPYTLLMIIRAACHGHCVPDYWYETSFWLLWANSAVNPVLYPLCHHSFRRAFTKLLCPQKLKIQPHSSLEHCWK
The nature of series [8]: Half-life in mouse at 2 mg/kg, iv or 5 mg/kg, po. The format is ADME, organism-based. Conditions: in vivo.
Series [9] can be described thus: Volume of distribution at steady state in mouse at 2 mg/kg, iv or 5 mg/kg, po. The format is ADME, organism-based. Conditions: in vivo, read-out: Vdss.
Series [10] is described as follows: Fraction absorbed in rat at 0.5 mg/kg, iv or 1 mg/kg, po. The format is ADME, organism-based. Conditions: in vivo, read-out: Fabs. The essentials: (§1)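 Rat PK: single IV dose 0.5 mg/kg and oral dose 1 mg/kg, formulated in 5% DMSO:95% hydroxypropyl-β-cyclodextrin (30% w/v), dosed at 1 mL/kg IV and 4 mL/kg PO.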
Series [11] in a line: Intrinsic clearance in mouse hepatocytes assessed per million cells. The format is ADME, cell-based, Hepatocyte. Conditions: read-out: CLH. The essentials:
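Compound added from DMSO stock to isolated hepatocytes diluted to 1x10⁶ cells/mL. Metabolic turnover rate is reported as intrinsic clearance in µl/min/10⁶ cells.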

Series [12] can be described thus: Chemical stability of compound assessed as drug degradation in buffer at pH 7.4 stored at 22 to 60 degreeC measured after 5 days. The format is physicochemical. Conditions: pH 7.4, 120 h, time 5 day.
Series [13] is described as follows: Chemical stability of compound assessed as drug degradation in deuterated buffer at pH 7.4 measured for 8 days. In kind it is physicochemical. Particulars: pH 7.4, 192 h, time 8 day.
Series [14] can be described thus: Oral bioavailability in rat at 1 mg/kg. Conditions: in vivo. In kind it is ADME, organism-based. An outline of the steps: as §1
Series [15] is described as follows: Clearance in rat at 0.5 mg/kg, iv or 1 mg/kg, po. In kind it is ADME, organism-based. Conditions: in vivo. An outline of the steps:
as §1

The nature of series [16]: Dissociation constant, dibasic pKa of compound in 0.1 M potassium chloride in presence of azetidine by UV-vis spectroscopy. In kind it is physicochemical.
Series [17] can be described thus: Fraction unbound in mouse plasma. The format is ADME, cell-free.
Series [18] deals with T1, Estrogen receptor (Homo sapiens) (UniProt P03372).
T1 sequence (whole entry): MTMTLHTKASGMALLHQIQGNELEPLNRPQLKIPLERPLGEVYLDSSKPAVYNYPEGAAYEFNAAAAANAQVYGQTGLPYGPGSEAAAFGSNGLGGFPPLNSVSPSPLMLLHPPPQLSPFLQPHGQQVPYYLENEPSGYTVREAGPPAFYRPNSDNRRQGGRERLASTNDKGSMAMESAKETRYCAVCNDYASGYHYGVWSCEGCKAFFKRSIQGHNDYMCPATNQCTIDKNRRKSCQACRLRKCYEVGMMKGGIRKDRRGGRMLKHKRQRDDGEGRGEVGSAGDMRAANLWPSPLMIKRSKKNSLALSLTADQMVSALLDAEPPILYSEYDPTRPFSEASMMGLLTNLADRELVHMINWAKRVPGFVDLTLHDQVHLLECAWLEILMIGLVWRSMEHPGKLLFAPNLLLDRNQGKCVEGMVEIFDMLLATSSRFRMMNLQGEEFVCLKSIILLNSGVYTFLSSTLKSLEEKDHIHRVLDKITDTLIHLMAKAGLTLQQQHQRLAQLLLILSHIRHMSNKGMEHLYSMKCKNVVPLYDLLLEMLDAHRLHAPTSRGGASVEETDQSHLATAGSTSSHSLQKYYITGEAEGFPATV
Briefly: Induction of ERalpha degradation in human MCF7 cells assessed as maximum degradation incubated for 18 to 24 hrs by Alexa fluor 488/Hoechst staining based immunofluorescence imaging analysis relative to fulvestrant. Conditions: time lower […], time upper […]. In kind it is cell-based.

Chain of Cytochrome P450 2C9 (P11712 whole entry, canonical isoform): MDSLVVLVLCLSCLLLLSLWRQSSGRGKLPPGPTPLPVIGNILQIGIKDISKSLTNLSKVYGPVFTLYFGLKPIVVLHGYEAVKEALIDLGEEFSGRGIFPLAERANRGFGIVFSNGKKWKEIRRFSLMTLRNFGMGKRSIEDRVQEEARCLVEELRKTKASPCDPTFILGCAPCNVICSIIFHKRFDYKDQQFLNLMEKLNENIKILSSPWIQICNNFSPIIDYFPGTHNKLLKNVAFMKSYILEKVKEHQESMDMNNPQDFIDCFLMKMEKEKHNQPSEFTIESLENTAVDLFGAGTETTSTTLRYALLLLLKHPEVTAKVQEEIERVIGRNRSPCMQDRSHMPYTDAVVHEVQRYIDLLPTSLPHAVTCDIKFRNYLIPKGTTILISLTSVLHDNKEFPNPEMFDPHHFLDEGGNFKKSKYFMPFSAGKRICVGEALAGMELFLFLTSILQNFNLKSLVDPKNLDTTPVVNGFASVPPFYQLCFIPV

In the case of `C[C@@H]1Cc2c(ccc3[nH]ncc23)[C@@H](c2ccc(NC3CN(CCCF)C3)cn2)N1CC(F)(F)F` [CAMIZESTRANT], the Stabilty in series [1] is 98.9%; in [4], 78.9%; in [12], “Unstable”; in series [13], “Stable”. Moreover, the remaining at 336 h in series [2] is 99.4%. Moreover, the remaining at 2190 h in series [3] was 99.3%. Also, the 50% inhibitory concentration (IC50) was more than 30000 nM against Cytochrome P450 2C9, 25.1 nM in the series with MCF7 [6], 5.01 nM in the series on MCF7 [7] and 330 nM at Histamine H3 receptor. Also, in [5], the inhibition in vivo at 2 mg/kg came out at 73%. Moreover, the half-life in [8] is 5.1 h. The Vd in [9] came to 9.2 L/kg. Further, in [10], the Fa was more than 95%. In addition, the hepatocyte CLint in [11] is 18 µL/min/1e6 cells. The compound further gave a bioavailability in series [14] of 19%. The compound also showed a clearance in series [15] of 73 mL/min/kg. For the same compound, in [16], the pKa was determined as 8.4. The compound further yielded a fraction unbound in series [17] of 0.23. The maximal effect (Emax) in [18] was 99%.

As usually defined, the IC50 is the point on the concentration scale where inhibition reaches its midpoint. One may read the half-life as how long it takes for the measured level to halve. Lower therefore signals rapid decline. The bioavailability is dose-corrected exposure relative to a reference, in per cent. A low value points to poor availability. The term pKa denotes the negative logarithm of the acid dissociation constant. In general, fraction unbound refers to the share of the substance not bound to proteins or other matrix. Read a low fraction unbound as extensive binding. The Emax is the maximal effect, on the per cent scale that the assay sets.
